Test results from ChEMBL document CHEMBL3414569, “Amino acid modified xanthone derivatives: novel, highly promising membrane-active antimicrobials for multidrug-resistant Gram-positive bacterial infections” (J Med Chem, 2015).
In brackets after ≈: the same amount, converted by molar mass. Activity calls are given as the source filed them.

Tests used:
Mus musculus [1] = experiment: Toxicity in C57BL6 mouse eye assessed as effect on wound closure at 3 mg/ml applied topically 5 times/day for 4 days by slit lamp biomicroscopy; assay type: organism-based; details: in vivo, topical_or_ocular, 96 h
Staphylococcus aureus [2] = experiment: Antimicrobial activity against multidrug resistant Staphylococcus aureus isolates by broth macrodilution method; assay type: functional
[3] = Selectivity index, ratio of HC50 for induction of hemolysis in New Zealand white rabbit RBC to MIC for Bacillus cereus ATCC 11778
[4] = Retention time of the compound; assay type: physicochemical
Method in brief: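 Reverse-phase HPLC of 20 μL injections of a 10 μg/mL sample at 1 mL/min. Gradient: 5−55% ACN over 5 min, then 55−95% over 15 min.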

[5] = Selectivity index, ratio of HC50 for induction of hemolysis in New Zealand white rabbit RBC to MIC for Staphylococcus aureus DM4001
Staphylococcus aureus [6] = experiment: Antimicrobial activity against Staphylococcus aureus ATCC 29213 in presence of 4% BSA by broth macrodilution method; assay type: functional
Method in brief: (§1)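 MIC by CLSI broth macrodilution in Mueller Hinton broth, with BSA added to the bacterial suspension at a final 4% w/v. Inoculum was made by direct colony suspension from an 18−20 h tryptic soy agar plate.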

Staphylococcus aureus [7] = experiment: Antimicrobial activity against Staphylococcus aureus ATCC 29213 in absence of 4% BSA by broth macrodilution method; assay type: functional
Method in brief: (§2)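 Broth macrodilution MIC in Mueller Hinton broth following CLSI guidelines. Inoculum was prepared by direct colony suspension from an 18−20 h tryptic soy agar plate.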

Corynebacterium jeikeium = experiment: Antimicrobial activity against Corynebacterium jeikeium isolates by broth macrodilution method; assay type: functional
Staphylococcus aureus [8] = experiment: Antimicrobial activity against methicillin resistant Staphylococcus aureus DM09809R by broth macrodilution method; assay type: functional; method in brief: as §2
Mus musculus [9] = experiment: Toxicity in C57BL6 mouse eye assessed as induction of toxicity related clinical signs at 3 mg/ml applied topically 5 times/day for 4 days; assay type: organism-based; details: in vivo, topical_or_ocular, 96 h
Method in brief: (§3)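 Three healthy wild-type C57BL6 mice (6−8 weeks) per treatment received 0.5, 1 or 3 mg/mL compound in 10 mM PBS. Applied topically to the eye 5 times/day for 4 days. Corneal clarity checked daily through day 4 by slit-lamp biomicroscopy; histological sections also inspected.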

Staphylococcus aureus [10] = experiment: Antimicrobial activity against methicillin resistant Staphylococcus aureus isolates by broth macrodilution method; assay type: functional
Staphylococcus aureus [11] = experiment: Antimicrobial activity against teicoplanin intermediate resistant Staphylococcus aureus isolates by broth macrodilution method; assay type: functional
Staphylococcus aureus [12] = experiment: Antimicrobial activity against methicillin sensitive Staphylococcus aureus isolates by broth macrodilution method; assay type: functional
Listeria monocytogenes = experiment: Antimicrobial activity against Listeria monocytogenes isolates by broth macrodilution method; assay type: functional
Staphylococcus aureus [13] = experiment: Bactericidal activity against methicillin resistant Staphylococcus aureus DM21455 assessed as induction of bacterial killing at 2 times MIC after 30 mins by cell counting based time kill assay; assay type: functional
Method in brief: (§4)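 Time-kill at 35 °C with colonies taken from an 18−20 h tryptic soy agar plate and suspended in CA-MHB at 10^5−10^6 CFU/mL, then drug added. Aliquots taken at set times were diluted 10-fold serially in D/E neutralization broth, spread on tryptic soy agar, incubated 48−72 h at 35 °C, and colonies counted. Strains: MRSA DM21455, vanA and vanB VRE.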

Staphylococcus aureus [14] = experiment: Antimicrobial activity against Staphylococcus aureus ATCC 29213 infected in mouse cornea infection model assessed as reduction in viable bacterial count at 0.3% solution applied topically 5 times/day dosed 1 day after infection relative to control; assay type: functional
Method in brief: (§5)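 Mouse cornea given three superficial 1 mm scratches on one eye under ketamine/xylazine, then 10 μL of S. aureus ATCC 29213 suspension (1 × 10^8 CFU/mL in USP phosphate buffer) applied topically. Treated topically 5 times/day from day 1 postinfection; PBS negative control; 4 mice/group killed on days 1, 2 and 3. Corneas homogenized in 0.9% NaCl with 0.25% BSA, plated in duplicate on TSA (48 h, 35 °C); log10 CFU/cornea.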

[15] = tested on: Staphylococcus epidermidis; experiment: Antimicrobial activity against Staphylococcus epidermidis isolates by broth macrodilution method; assay type: functional
[16] = Induction of hemolysis in New Zealand white rabbit RBC after 1 hr; assay type: cell-based, Oryctolagus cuniculus, Erythrocyte; details: New Zealand white, red blood cells (RBC)
Method in brief: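 Fresh red blood cells isolated from New Zealand white rabbits. Lysis measured over a compound concentration series; HC50 taken as the concentration lysing 50% of RBCs.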

Staphylococcus aureus [17] = experiment: Antimicrobial activity against methicillin resistant Staphylococcus aureus DM21455 in presence of 4% BSA by broth macrodilution method; assay type: functional; method in brief: as §1
Lipid bilayer [18] = experiment: Binding affinity to DOPC large unilamellar vesicles by 1D 1H NMR spectroscopy
Method in brief: (§6)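 Liposomes prepared as for the leakage LUVs: 30 mM DOPE/DOPG (75:25) or 30 mM DOPC. 1D 1H spectra of 1 mM compound recorded in water and in each liposome type at 600 MHz, 25 °C.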

Mus musculus [19] = experiment: Toxicity in C57BL6 mouse eye assessed as effect on corneal clarity at 3 mg/ml applied topically 5 times/day for 4 days by slit lamp biomicroscopy; assay type: organism-based, Cornea; details: in vivo, topical_or_ocular, 96 h; method in brief: as §3
Mus musculus [20] = experiment: Toxicity in C57BL6 mouse eye assessed as inflammatory response at 3 mg/ml applied topically 5 times/day for 4 days by slit lamp biomicroscopy; assay type: organism-based; details: in vivo, topical_or_ocular, 96 h; method in brief: as §3
[21] = Selectivity index, ratio of HC50 for induction of hemolysis in New Zealand white rabbit RBC to MIC for Staphylococcus aureus DM09809R
Staphylococcus aureus [22] = experiment: Antimicrobial activity against Staphylococcus aureus ATCC 29213 at 0.5 times MIC measured after 17 passages by multistep passage drug resistance selection study relative to wild type Staphylococcus aureus ATCC 29213 before passage; assay type: functional
Method in brief: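 Multipassage selection in S. aureus ATCC29213 across an eight-concentration dilution series. Growth was read after 20−22 h. Bacteria growing at 0.5 × MIC were repassaged into a fresh series, 17 passages in total. Resistance was defined as a more than 4-fold rise over the initial MIC.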

Staphylococcus aureus [23] = experiment: Antimicrobial activity against Staphylococcus aureus DM4001 by broth macrodilution method; assay type: functional; method in brief: as §2
Streptococcus = experiment: Antimicrobial activity against Streptococcus isolates by broth macrodilution method; assay type: functional
[24] = Selectivity index, ratio of HC50 for induction of hemolysis in New Zealand white rabbit RBC to MIC for Staphylococcus aureus DM21455
Bacillus cereus = experiment: Antimicrobial activity against Bacillus cereus ATCC 11778 by broth macrodilution method; assay type: functional
Method in brief: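 CLSI broth macrodilution in Mueller Hinton broth. Inoculum was made by direct colony suspension from colonies on an 18−20 h tryptic soy agar plate. The value is the MIC.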

Lipid bilayer [25] = experiment: Induction of vesicle leakage in DOPC large unilamellar vesicles assessed as calcein release at 1/16 compound to lipid ratio by fluorescence assay; assay type: functional
Method in brief: (§7)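 100 nm LUVs (DOPE/DOPG 75/25 or DOPC) made by film hydration in 80 mM calcein, 50 mM HEPES, 100 mM NaCl, 0.3 mM EDTA, pH 7.4. Then 7 freeze–thaw cycles, 15 extrusions and Sephadex G-50 clean-up. Compound added from DMF (<0.2%) at 50 μM final phospholipid. Fluorescence read at ex 490/em 520 nm for 30 min; 0.1% Triton X-100 set 100% lysis; three independent experiments.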

Lipid bilayer [26] = experiment: Induction of vesicle leakage in DOPE/DOPG large unilamellar vesicles assessed as calcein release at 1/16 compound to lipid ratio by fluorescence assay; assay type: functional; method in brief: as §7
Staphylococcus aureus [27] = experiment: Antimicrobial activity against methicillin resistant Staphylococcus aureus DM21455 by broth macrodilution method; assay type: functional; method in brief: as §2
Lipid bilayer [28] = experiment: Binding affinity to DOPE/DOPG large unilamellar vesicles by 1D 1H NMR spectroscopy; method in brief: as §6
Staphylococcus aureus [29] = experiment: Antimicrobial activity against vancomycin-intermediate sensitive Staphylococcus aureus isolates by broth macrodilution method; assay type: functional
Staphylococcus aureus [30] = experiment: Antimicrobial activity against Staphylococcus aureus ATCC 29213 by broth macrodilution method; assay type: functional; method in brief: as §2
Staphylococcus aureus [31] = experiment: Antimicrobial activity against methicillin resistant Staphylococcus aureus DM21455 in absence of 4% BSA by broth macrodilution method; assay type: functional; method in brief: as §2
Enterococcus [32] = experiment: Antimicrobial activity against vancomycin-sensitive Enterococcus isolates by broth macrodilution method; assay type: functional
Enterococcus [33] = experiment: Antimicrobial activity against vancomycin-resistant Enterococcus isolates by broth macrodilution method; assay type: functional
Staphylococcus aureus [34] = experiment: Antimicrobial activity against epidemic methicillin resistant Staphylococcus aureus isolates by broth macrodilution method; assay type: functional
Staphylococcus aureus [35] = experiment: Bactericidal activity against methicillin resistant Staphylococcus aureus DM21455 assessed as induction of bacterial killing at 1 times MIC after 1 hr by cell counting based time kill assay; assay type: functional; method in brief: as §4
Staphylococcus aureus [36] = experiment: Antimicrobial activity against Staphylococcus aureus ATCC 29213 infected in mouse cornea infection model assessed as reduction in viable bacterial count at 0.02% solution applied topically 5 times/day dosed 1 day after infection relative to control; assay type: functional; method in brief: as §5

Compound: COC(=O)[C@H](CCCNC(=N)N)NC(=O)COc1cc2oc3cc(OCC(=O)N[C@@H](CCCNC(=N)N)C(=O)OC)c(OC)c(CC=C(C)C)c3c(=O)c2c(O)c1CC=C(C)C
- Activity (Mus musculus [1]): Non-toxic
- MIC (Staphylococcus aureus [2]): 2 µg/mL (≈ 2.31 µM)
- Selectivity Index [3]: 77
- Retention_time [4]: 7.96 min
- Selectivity Index [5]: 77
- MIC (Staphylococcus aureus [6]): 3.12 µg/mL
- MIC (Staphylococcus aureus [7]): 1.56 µg/mL (≈ 1.8 µM)
- MIC (Corynebacterium jeikeium): 4 µg/mL (≈ 4.61 µM)
- MIC (Staphylococcus aureus [8]): 3 µg/mL (≈ 3.46 µM)
- Activity (Mus musculus [9]): Non-toxic
- MIC (Staphylococcus aureus [10]): 2 µg/mL (≈ 2.31 µM)
- MIC (Staphylococcus aureus [11]): 2 µg/mL (≈ 2.31 µM)
- MIC (Staphylococcus aureus [12]): 2 µg/mL (≈ 2.31 µM)
- MIC (Listeria monocytogenes): 4 µg/mL (≈ 4.61 µM)
- Activity (Staphylococcus aureus [13]): 99.9%
- inhibition (INH) (Staphylococcus aureus [14]): 99.7%
- MIC [15]: 2 µg/mL (≈ 2.31 µM)
- HC50 at 1 h [16]: 232 µg/mL
- MIC (Staphylococcus aureus [17]): 6.25 µg/mL
- Activity (Lipid bilayer [18]): inactive
- Activity (Mus musculus [19]): Non-toxic
- Activity (Mus musculus [20]): Non-toxic
- Selectivity Index [21]: 77
- Activity (Staphylococcus aureus [22]): Active
- MIC (Staphylococcus aureus [23]): 2 µg/mL (≈ 2.31 µM)
- MIC (Streptococcus): 4 µg/mL (≈ 4.61 µM)
- Selectivity Index [24]: 77
- MIC (Bacillus cereus): 2 µg/mL (≈ 2.31 µM)
- Activity (Lipid bilayer [25]): 32%
- Activity (Lipid bilayer [26]): 68%
- MIC (Staphylococcus aureus [27]): 3 µg/mL (≈ 3.46 µM)
- Activity (Lipid bilayer [28]): Active
- MIC (Staphylococcus aureus [29]): 4 µg/mL (≈ 4.61 µM)
- MIC (Staphylococcus aureus [30]): 3 µg/mL (≈ 3.46 µM)
- MIC (Staphylococcus aureus [31]): 3.12 µg/mL (≈ 3.6 µM)
- MIC (Enterococcus [32]): 2 µg/mL (≈ 2.31 µM)
- MIC (Enterococcus [33]): 2 µg/mL (≈ 2.31 µM)
- MIC (Staphylococcus aureus [34]): 2 µg/mL (≈ 2.31 µM)
- Activity (Staphylococcus aureus [35]): 99.9%

Compound: CCN(CC)CCCCOc1cc2oc3cc(OCCCCN(CC)CC)c(OC)c(CC=C(C)C)c3c(=O)c2c(O)c1CC=C(C)C
- Selectivity Index [3]: 7
- Selectivity Index [5]: 7
- MIC (Staphylococcus aureus [8]): 2 µg/mL (≈ 3.01 µM)
- HC50 at 1 h [16]: 20 µg/mL
- Ratio (Staphylococcus aureus [36]): <1
- Selectivity Index [21]: 7
- MIC (Staphylococcus aureus [23]): 2 µg/mL (≈ 3.01 µM)
- Selectivity Index [24]: 7
- MIC (Bacillus cereus): 3 µg/mL (≈ 4.51 µM)
- MIC (Staphylococcus aureus [27]): 0.5 µg/mL (≈ 0.752 µM)
